Test results reported in ChEMBL document CHEMBL5506039, “Discovery and Optimization of Tambjamines as a Novel Class of Antileishmanial Agents” (J Med Chem, 2024).

How the values were obtained:
[1] = Cytotoxicity against mouse J774.A1 cells assessed as reduction in cell survival measured after 96 hrs by SYBR Green II dye based analysis; format: toxicity
In short: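 Uninfected J774A.1 macrophages, 1 × 10⁴ cells/well in DMEM/10% HI-FBS, reattached 3 h, then exposed to compounds for 96 h. DNA content read after lysis with SYBR Green II (1:1000 in 1% Triton/PBS), 1 h dark at room temperature, fluorescence Ex 485/Em 535.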

[2] = Metabolic stability in pre-warmed pooled human liver microsomes assessed as half life at 1 uM measured upto 60 mins by LC-MS analysis; format: ADME, Microsome
In short: (§1)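 Compound at 1 μM final with 0.5 mg/mL pooled human or mouse liver microsomes, 1.3 mM NADP and 3.3 mM MgCl₂ in 100 mM potassium phosphate, pH 7.4. Reaction started with 1 U/mL G6PD at 37 °C with shaking.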

Leishmania mexicana [3] = assay: Antileishmanial activity against Leishmania mexicana MNYC/BZ/62/M379 amastigotes expressing red-shifted firefly luciferase from integrated ribosomal (28S) RNA locus infected in mouse J774.A1 cells assessed as reduction in parasite survival measured after 96 hrs by luminescence based analysis; format: functional, organism-based; conditions: MNYC/BZ/62/M379, J774.A1, 96 h
In short: (§2)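 J774A.1 macrophages infected with stationary-phase luciferase-expressing promastigotes at 10:1 parasites:macrophage, overnight at 37 °C, 5% CO₂. Non-internalized parasites washed off and 1 × 10⁴ cells/well replated in MEM/10% HI-FBS. Compounds in DMSO added as serial 3-fold dilutions (typically 10 μM–1 nM) for 96 h. Luciferase luminescence read; EC50 from log-transformed sigmoidal variable-slope fit. Mean ± SD of ≥2 independent experiments.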

HepG2 = assay: Cytotoxicity against human HepG2 cells assessed as inhibition of cell growth incubated for 48 hrs by MTT assay; format: toxicity, cell-based
In short: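 HepG2 cells, 2.5 × 10⁴/well in supplemented complete MEM, settled overnight at 37 °C, 5% CO₂. Compounds given as 11 duplicate 1.6-fold dilutions, 10 to 0.15 μg/mL, for 48 h. MTT added for 1 h in the dark at room temperature, formazan dissolved in acidified isopropanol, absorbance read. Triplicate runs; IC50 by sigmoidal variable-slope regression.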

Leishmania donovani = assay: Antileishmanial activity against Leishmania donovani amastigotes expressing red-shifted firefly luciferase from integrated ribosomal (28S) RNA locus infected in mouse J774.A1 cells assessed as reduction in parasite growth measured after 96 hrs by luminescence based analysis; format: functional, organism-based; conditions: J774.A1, 96 h; in short: as §2
Leishmania mexicana [4] = assay: Antileishmanial activity against Leishmania mexicana MNYC/BZ/62/M379 amastigotes expressing red-shifted firefly luciferase from integrated ribosomal (28S) RNA locus infected in mouse J774.A1 cells assessed as parasite survival at 0.1 uM measured after 96 hrs by luminescence based analysis relative to control; format: functional; conditions: MNYC/BZ/62/M379, J774.A1
[5] = Cytotoxicity against mouse J774.A1 cells assessed as cell survival at 0.1 uM measured after 96 hrs by SYBR Green II dye based analysis relative to control; format: toxicity; conditions: read-out: Survival
In short: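 Uninfected J774A.1 mouse macrophages were plated at 1 × 10⁴ cells/well in DMEM with 10% heat-inactivated FBS and left 3 h at 37 °C to reattach. Compounds were added from DMSO, and analogues were screened at 0.1 μM. After 96 h at 37 °C in 5% CO₂, medium was removed. SYBR Green II (1:1000 in 1% Triton/PBS) was added for 1 h in the dark at room temperature, and fluorescence was read at Ex 485/Em 535 as a DNA-content measure of viability.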

[6] = Therapeutic index, ratio of IC50 for human HepG2 cells to EC50 for antileishmanial activity against Leishmania donovani amastigotes expressing red-shifted firefly luciferase from integrated ribosomal (28S) RNA locus infected in mouse J774.A1 cells; format: toxicity, cell-based; conditions: read-out: TI
In short: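 TI computed as HepG2 IC50 divided by L. donovani EC50. HepG2: MTT assay with 48 h exposure to 10–0.15 μg/mL (1.6-fold dilutions), triplicates, sigmoidal variable-slope fit. Amastigotes: J774A.1 macrophages infected with RS-luciferase promastigotes at 10:1, washed after 24 h, then 96 h compound exposure (3-fold dilutions, 10 μM–1 nM) in MEM/10% HI-FBS at 37 °C, 5% CO₂; luciferase readout.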

[7] = Therapeutic index, ratio of EC50 for mouse J774.A1 cells to EC50 for antileishmanial activity against Leishmania mexicana MNYC/BZ/62/M379 amastigotes expressing red-shifted firefly luciferase from integrated ribosomal (28S) RNA locus infected in mouse J774.A1 cells; format: toxicity, cell-based; conditions: read-out: TI
[8] = Metabolic stability in pre-warmed pooled mouse liver microsomes assessed as half life at 1 uM measured upto 60 mins by LC-MS analysis; format: ADME, Microsome; in short: as §1
Leishmania mexicana [9] = assay: Antileishmanial activity against Leishmania mexicana MNYC/BZ/62/M379 amastigotes expressing red-shifted firefly luciferase from integrated ribosomal (28S) RNA locus infected in mouse J774.A1 cells assessed as inhibition of parasite growth at 0.1 uM measured after 96 hrs by luminescence based analysis relative to control; format: functional; conditions: MNYC/BZ/62/M379, J774.A1, read-out: INH

Row | Compound | EC50 at 96 h [1] | half-life at 1 µM [2] | EC50 (Leishmania mexicana [3]) | IC50 (HepG2) | EC50 (Leishmania donovani) | survival at 0.1 µM (Leishmania mexicana [4]) | viability at 96 h, 0.1 µM [5] | selectivity ratio [6] | selectivity ratio [7] | half-life at 1 µM [8] | percent inhibition of parasite growth at 0.1 µM (Leishmania mexicana [9])
1 | COC1=CC(c2ccc[nH]2)=N/C1=C\N[C@H]1CC[C@H](C)CC1.Cl | 696 nM | 0.288 h | 40 nM | 3420 nM | 122 nM | 12.4% | 66.6% | 28 | 17 |  | 
2 | COC1=CC(c2ccc[nH]2)=N/C1=C\Nc1ccc(Oc2ccc(C)cc2)cc1 | 2740 nM | > 1 h | 93 nM | 1730 nM | 285 nM | 26% | 69.8% | 6 | 29 | 0.782 h | 
3 | CCC1=CC(c2ccc[nH]2)=N/C1=C\NC1CCCCCC1 |  |  |  |  |  | 42.1% | 88.7% |  |  |  | ~60%
4 | CC1=CC(c2ccc[nH]2)=N/C1=C\NC1CCCCCC1 |  |  |  |  |  | 26.3% | 88.4% |  |  |  | ~75%
5 | COC1=CC(c2ccc[nH]2)=N/C1=C\NCC1CCCCCC1.Cl | > 1000 nM | 0.31 h | 48.5 nM | 6060 nM | 88 nM | 5.3% | 72.2% | 69 | > 21 |  | 
6 | COC1=CC(c2ccc[nH]2)=N/C1=C\Nc1ccc(F)c(OC)c1.Cl |  | > 1 h |  |  |  | 98.3% | 58.7% |  |  |  | ~2%
7 | COC1=CC(c2ccc[nH]2)=N/C1=C\Nc1ccc(Cl)c(OC)c1.Cl |  | > 1 h |  |  |  | 77.6% | 57.3% |  |  | > 1 h | ~22%
8 | COC1=CC(c2ccc(Cc3ccc(OC)cc3)[nH]2)=N/C1=C\Nc1ccc(Cl)cc1 |  |  |  |  |  | 93.5% | 101% |  |  |  | ~7%
9 | CCc1c(C)[nH]c(C2=N/C(=C\NC34CC5CC(CC(C5)C3)C4)C(C)=C2C)c1C.Cl | 675 nM | > 1 h | 54 nM | 21300 nM | 81.2 nM | 10.7% | 63.5% | 263 | 12 | 0.483 h | 
10 | Cl.FC(F)(F)Oc1ccc(C2=CC(c3ccc[nH]3)=N/C2=C\NC23CC4CC(CC(C4)C2)C3)cc1 | 908 nM | > 1 h | 90.5 nM | 85500 nM | 398 nM | 39% | 70.6% | 215 | 10 | > 1 h | 
11 | CCCCCCN/C=C1\N=C(c2ccc[nH]2)C=C1OC.Cl | > 1000 nM | 0.285 h | 52.5 nM | 26700 nM | 118 nM | 11.1% | 127% | 226 | > 19 |  | 
12 | CCc1ccc(C2=N/C(=C\NC3CCCCCCC3)C(C)=C2C)[nH]1.Cl | 573 nM | > 1 h | 31.4 nM |  |  | 1.3% | 53.6% |  | 18 | > 1 h | > 96%
13 | Cl.Clc1ccc(OC2=CC(c3ccc[nH]3)=N/C2=C\NC23CC4CC(CC(C4)C2)C3)cc1 | 567 nM | > 1 h | 38.3 nM | 14500 nM | 181 nM | 7.16% | 67.1% | 80 | 15 | > 1 h | 
14 | Cl.Fc1cc(F)cc(OC2=CC(c3ccc[nH]3)=N/C2=C\NC23CC4CC(CC(C4)C2)C3)c1 | 680 nM | > 1 h | 79 nM | 59400 nM | 184 nM | 27.3% | 59.3% | 323 | 8.6 | > 1 h | 
15 | COC1=CC(c2ccc[nH]2)=N/C1=C\N[C@H]1CC[C@H](C(F)(F)F)CC1.Cl | 1100 nM | 0.217 h | 46.7 nM | 5120 nM | 198 nM | 9.48% | 74.4% | 26 | 24 |  | 
16 | C(/NC1CCCCCC1)=C1/N=C(c2ccc[nH]2)C2=C1CCCC2.Cl | 252 nM | > 1 h | 74 nM | 6200 nM | 101 nM | 24.7% | 80% | 61 | 3.4 |  | 
17 | CC1=C(C)/C(=C/NC2CCCCCCC2)N=C1c1ccc[nH]1 |  |  |  |  |  | 33.5% | 43.5% |  |  |  | < 80%
18 | CC1=C/C(=C\NC23CC4CC(CC(C4)C2)C3)N=C1c1ccc[nH]1.Cl | 1130 nM | > 1 h | 48 nM |  | 100 nM | 15.4% | 86.9% | 300 | 24 |  | 
